The assay addresses T1, DMT1 (SLC11A2) (Homo sapiens, UniProt P49281).
T1 sequence (P49281 1-568): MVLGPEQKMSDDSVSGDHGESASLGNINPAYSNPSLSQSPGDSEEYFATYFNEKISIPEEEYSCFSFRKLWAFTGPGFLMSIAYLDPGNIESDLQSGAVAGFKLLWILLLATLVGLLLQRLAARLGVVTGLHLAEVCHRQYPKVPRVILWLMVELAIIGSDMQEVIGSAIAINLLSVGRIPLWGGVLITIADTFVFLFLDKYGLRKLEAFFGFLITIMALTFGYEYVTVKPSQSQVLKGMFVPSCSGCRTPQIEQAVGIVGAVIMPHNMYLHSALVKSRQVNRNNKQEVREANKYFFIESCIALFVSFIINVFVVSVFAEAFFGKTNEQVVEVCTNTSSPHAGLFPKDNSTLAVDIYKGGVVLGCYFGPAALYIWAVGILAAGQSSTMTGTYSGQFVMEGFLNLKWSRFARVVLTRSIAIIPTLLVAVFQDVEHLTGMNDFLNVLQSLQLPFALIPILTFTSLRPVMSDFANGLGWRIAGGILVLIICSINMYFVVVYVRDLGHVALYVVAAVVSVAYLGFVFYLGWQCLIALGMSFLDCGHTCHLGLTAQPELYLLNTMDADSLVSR
Briefly: Radioactive 55Fe uptake assay in HEK293 cells stably overexpressing DMT1. Format: cell-based. Put shortly:
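HEK293 cells stably expressing human DMT1 (pIRES2 DsRed-Express2, geneticin 500 μg/mL) were seeded at 50,000 cells/well for 24 h. Cells were preincubated 5 min in uptake buffer, pH 5.5, with a range of test compound. ⁵⁵Fe²⁺ (1 μM) with ascorbate and unlabelled Fe²⁺ was then added for 15 min at room temperature. After ice-cold washes, uptake was read by scintillation counting as % of DMSO control. IC50 came from a 4-parameter logistic fit (two experiments in triplicate), and LE was derived from IC50.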

With `CC1CCc2sc(C(=O)O)cc2C1` (centres unmarked) [compound 2], the 50% inhibitory concentration (IC50) worked out at 525 ± 65 µM. Further, the “ligand efficiency LE” value (from DMT1 IC50) stood at 0.35 kcal^.mol^−1.

As usually defined, the IC50 is the point on the concentration scale where inhibition reaches its midpoint.

The values are drawn from PMC8596699 (Chemmedchem, 2021).
